A word on the IC50: it is the concentration that gives 50% inhibition. As usually defined, the inhibition is the drop in the measured response relative to a control, in per cent.

Test [1] concerns BXPC-3. Kind of test: Antiproliferative activity against human BxPC3 cells assessed as cell viability at 0.5 uM after 48 hrs by MTT assay (reference value: 98.8%). It counts as functional. The settings on record: BXPC-3, 48 h, read-out: Activity.
Test [2] concerns ASPC1. Kind of test: Antiproliferative activity against human Aspc-1 cells assessed as cell viability at 8 uM after 48 hrs by MTT assay (reference value: 98.1%). Conditions: ASPC1, 48 h, read-out: Activity. It counts as functional. For orientation: Formazan colour is commonly taken as a measure of viable cells.
Test [3] concerns BXPC-3. Kind of test: Antiproliferative activity against human BxPC3 cells after 72 hrs by MTT assay. Type of test: functional, cell-based. The settings on record: BXPC-3, 72 h. In outline:
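Cells grown in DMEM with 10% FBS and 1% penicillin-streptomycin at 37 °C, 5% CO2. Seeded at 4,000 to 5,000 cells/well, cultured one day, then exposed to compounds for 72 h at 1.25 to 40 μmol/L, five replicates per concentration. MTT absorbance read at 570 nm. IC50 from five-point dose-response curves; mean of at least three separate experiments.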

In test [4] the test system is ASPC1. Kind of test: Cell cycle arrest in human Aspc-1 cells assessed as accumulation at S phase at 1 uM after 72 hrs by propidium iodide staining-based flow cytometry (reference value: 59.70%). Type of test: functional. (In general: A flow cytometer gives signals particle by particle.)
Test [5] relates to ASPC1. Description: Antiproliferative activity against human Aspc-1 cells assessed as cell viability at 4 uM after 72 hrs by MTT assay (reference value: 97%). Type of test: functional. Conditions: ASPC1, 72 h, read-out: Activity.
For test [6], the target named is Protein-tyrosine kinase 2-beta (Homo sapiens) (UniProt Q14289). Description: Inhibition of recombinant full length GST-tagged human PYK2 cytoplasmic domain expressed in baculovirus expression system at 100 nM relative to control. The procedure, abridged: (§1)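 SelectScreen biochemical kinase profiling service; percent inhibition of each kinase at a single compound concentration of 100 nM.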

Test [7] has as its system ASPC1. Kind of test: Cell cycle arrest in human Aspc-1 cells assessed as accumulation at G0/G1 phase at 1 uM after 72 hrs by propidium iodide staining-based flow cytometry (reference value: 39.41%). Type of test: functional.
The test system of test [8] is ASPC1. Kind of test: Cell cycle arrest in human Aspc-1 cells assessed as accumulation at S phase at 2.5 uM after 72 hrs by propidium iodide staining-based flow cytometry (reference value: 59.70%). Type of test: functional.
Test [9] relates to ASPC1. Kind of test: Induction of apoptosis in human Aspc-1 cells assessed as early apoptotic cells at 2.5 uM after 72 hrs by Annexin V-FITC/propidium iodide staining-based flow cytometry (reference value: 0%). Type of test: functional. The procedure, abridged: (§2)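 AsPC-1 cells (3 to 5×10^5 per well) were treated with DMSO solvent control or compound for 72 h in medium with 5% FBS. Cells were then stained with Annexin V-FITC and propidium iodide and analysed by flow cytometry. One representative experiment shown.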

The test system of test [10] is ASPC1. Description: Antiproliferative activity against human Aspc-1 cells assessed as cell viability at 4 uM after 48 hrs by MTT assay (reference value: 98.1%). It counts as functional. Conditions: ASPC1, 48 h, read-out: Activity.
Test [11] concerns ASPC1. Kind of test: Induction of apoptosis in human Aspc-1 cells assessed as early apoptotic cells at 5 uM after 72 hrs by Annexin V-FITC/propidium iodide staining-based flow cytometry (reference value: 0%). It counts as functional. In outline:
as §2

The target in test [12] is Focal adhesion kinase 1 (Homo sapiens, UniProt Q05397). Kind of test: Inhibition of recombinant full length GST-tagged human FAK expressed in baculovirus expression system at 100 nM relative to control. The procedure, abridged: as §1
The subject of test [13] is BXPC-3. Kind of test: Antiproliferative activity against human BxPC3 cells assessed as cell viability at 0.5 uM after 24 hrs by MTT assay (reference value: 100%). Type of test: functional. Conditions: BXPC-3, 24 h, read-out: Activity.
Test [14] has as its system ASPC1. Description: Cell cycle arrest in human Aspc-1 cells assessed as accumulation at G0/G1 phase at 5 uM after 72 hrs by propidium iodide staining-based flow cytometry (reference value: 39.41%). It counts as functional.
The target of test [15] is Epidermal growth factor receptor (Homo sapiens) (UniProt P00533). Description: Inhibition of recombinant GST-tagged human EGFR cytoplasmic domain (668 to 1210 residues) expressed in baculovirus expression system at 100 nM relative to control. The procedure, abridged: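 Part of a small kinase-panel profile run by an outsourced biochemical profiling service. The test compound was given at a single concentration of 100 nM, and activity was reported as percent inhibition rate.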

Test [16] relates to ASPC1. Kind of test: Induction of apoptosis in human Aspc-1 cells assessed as early apoptotic cells at 10 uM after 72 hrs by Annexin V-FITC/propidium iodide staining-based flow cytometry (reference value: 0%). Type of test: functional. In outline:
as §2

In test [17] the test system is ASPC1. Kind of test: Induction of apoptosis in human Aspc-1 cells assessed as late apoptotic cells at 10 uM after 72 hrs by Annexin V-FITC/propidium iodide staining-based flow cytometry (reference value: 0%). It counts as functional. The procedure, abridged:
as §2

The subject of test [18] is ASPC1. Description: Antiproliferative activity against human Aspc-1 cells assessed as cell viability at 0.5 uM after 72 hrs by MTT assay (reference value: 97%). Type of test: functional. The settings on record: ASPC1, 72 h, read-out: Activity.
For test [19], the target named is T1, Tyrosine-protein kinase JAK3 (Homo sapiens) (UniProt P52333).
T1 sequence (whole entry): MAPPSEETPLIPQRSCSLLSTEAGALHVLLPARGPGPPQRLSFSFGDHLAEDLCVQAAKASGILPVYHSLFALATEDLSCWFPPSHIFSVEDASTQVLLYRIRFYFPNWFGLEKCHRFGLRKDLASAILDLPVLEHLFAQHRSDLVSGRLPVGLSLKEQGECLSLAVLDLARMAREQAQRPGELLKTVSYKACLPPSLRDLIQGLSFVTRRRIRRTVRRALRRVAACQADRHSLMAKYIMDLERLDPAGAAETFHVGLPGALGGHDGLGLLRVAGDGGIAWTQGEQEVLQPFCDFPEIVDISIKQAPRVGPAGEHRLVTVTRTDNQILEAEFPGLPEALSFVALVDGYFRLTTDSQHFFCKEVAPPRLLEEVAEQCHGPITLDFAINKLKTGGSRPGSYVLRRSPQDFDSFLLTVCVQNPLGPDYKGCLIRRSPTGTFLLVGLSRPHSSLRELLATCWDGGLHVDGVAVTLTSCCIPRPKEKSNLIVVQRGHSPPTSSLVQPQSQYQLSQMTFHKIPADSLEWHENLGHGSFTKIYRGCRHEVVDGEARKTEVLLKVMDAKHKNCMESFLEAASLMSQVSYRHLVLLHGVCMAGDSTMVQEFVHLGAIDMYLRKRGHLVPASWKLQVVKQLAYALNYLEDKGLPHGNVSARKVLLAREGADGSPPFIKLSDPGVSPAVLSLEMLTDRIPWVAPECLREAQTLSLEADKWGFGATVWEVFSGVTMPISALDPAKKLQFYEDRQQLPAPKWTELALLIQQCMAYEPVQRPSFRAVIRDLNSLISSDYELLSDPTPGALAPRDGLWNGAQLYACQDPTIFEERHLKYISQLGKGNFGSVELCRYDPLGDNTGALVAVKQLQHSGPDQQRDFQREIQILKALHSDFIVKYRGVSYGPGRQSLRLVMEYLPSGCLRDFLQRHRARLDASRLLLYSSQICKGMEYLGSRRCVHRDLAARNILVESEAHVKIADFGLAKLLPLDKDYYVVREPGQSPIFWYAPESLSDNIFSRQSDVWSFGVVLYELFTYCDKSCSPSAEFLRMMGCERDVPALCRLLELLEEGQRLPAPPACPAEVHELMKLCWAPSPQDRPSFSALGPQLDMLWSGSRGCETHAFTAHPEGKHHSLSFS
Kind of test: Inhibition of recombinant GST-tagged human JAK3 catalytic domain (781 to 1124 residues) expressed in baculovirus expression system at 100 nM relative to control. The procedure, abridged: as §1

Sequence of Epidermal growth factor receptor (Homo sapiens) (P00533 whole entry, the tested form may be a part): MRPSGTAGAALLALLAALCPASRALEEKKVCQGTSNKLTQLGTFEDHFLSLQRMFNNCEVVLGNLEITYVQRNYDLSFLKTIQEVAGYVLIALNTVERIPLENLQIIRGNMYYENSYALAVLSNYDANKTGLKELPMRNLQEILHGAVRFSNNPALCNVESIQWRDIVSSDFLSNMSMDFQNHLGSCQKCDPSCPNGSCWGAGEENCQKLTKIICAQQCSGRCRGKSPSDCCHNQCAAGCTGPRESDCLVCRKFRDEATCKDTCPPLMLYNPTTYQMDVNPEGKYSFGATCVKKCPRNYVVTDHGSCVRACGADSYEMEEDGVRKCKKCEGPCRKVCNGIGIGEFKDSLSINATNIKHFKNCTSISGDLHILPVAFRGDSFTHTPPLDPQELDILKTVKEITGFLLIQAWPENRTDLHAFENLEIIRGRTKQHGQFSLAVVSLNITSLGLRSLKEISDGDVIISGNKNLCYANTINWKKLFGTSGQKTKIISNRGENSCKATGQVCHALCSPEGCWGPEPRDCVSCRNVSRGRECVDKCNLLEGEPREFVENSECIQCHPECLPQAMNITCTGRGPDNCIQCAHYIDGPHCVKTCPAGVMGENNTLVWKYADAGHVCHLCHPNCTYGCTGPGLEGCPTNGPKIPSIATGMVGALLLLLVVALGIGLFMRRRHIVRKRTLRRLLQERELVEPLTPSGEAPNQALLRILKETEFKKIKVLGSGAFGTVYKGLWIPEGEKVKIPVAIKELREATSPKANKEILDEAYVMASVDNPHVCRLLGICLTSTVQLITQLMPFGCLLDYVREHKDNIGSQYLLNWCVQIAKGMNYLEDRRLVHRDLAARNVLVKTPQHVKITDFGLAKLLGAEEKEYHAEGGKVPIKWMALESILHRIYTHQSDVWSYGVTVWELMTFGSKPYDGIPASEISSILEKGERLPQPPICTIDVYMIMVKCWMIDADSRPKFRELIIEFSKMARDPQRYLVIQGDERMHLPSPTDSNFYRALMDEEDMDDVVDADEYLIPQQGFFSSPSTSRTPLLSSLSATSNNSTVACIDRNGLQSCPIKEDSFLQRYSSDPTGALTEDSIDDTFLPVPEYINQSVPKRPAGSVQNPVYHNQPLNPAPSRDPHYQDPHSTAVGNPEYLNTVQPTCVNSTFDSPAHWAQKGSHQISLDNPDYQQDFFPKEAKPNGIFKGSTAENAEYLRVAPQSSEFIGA
Sequence of Focal adhesion kinase 1 (Q05397 2-1052 limits assumed): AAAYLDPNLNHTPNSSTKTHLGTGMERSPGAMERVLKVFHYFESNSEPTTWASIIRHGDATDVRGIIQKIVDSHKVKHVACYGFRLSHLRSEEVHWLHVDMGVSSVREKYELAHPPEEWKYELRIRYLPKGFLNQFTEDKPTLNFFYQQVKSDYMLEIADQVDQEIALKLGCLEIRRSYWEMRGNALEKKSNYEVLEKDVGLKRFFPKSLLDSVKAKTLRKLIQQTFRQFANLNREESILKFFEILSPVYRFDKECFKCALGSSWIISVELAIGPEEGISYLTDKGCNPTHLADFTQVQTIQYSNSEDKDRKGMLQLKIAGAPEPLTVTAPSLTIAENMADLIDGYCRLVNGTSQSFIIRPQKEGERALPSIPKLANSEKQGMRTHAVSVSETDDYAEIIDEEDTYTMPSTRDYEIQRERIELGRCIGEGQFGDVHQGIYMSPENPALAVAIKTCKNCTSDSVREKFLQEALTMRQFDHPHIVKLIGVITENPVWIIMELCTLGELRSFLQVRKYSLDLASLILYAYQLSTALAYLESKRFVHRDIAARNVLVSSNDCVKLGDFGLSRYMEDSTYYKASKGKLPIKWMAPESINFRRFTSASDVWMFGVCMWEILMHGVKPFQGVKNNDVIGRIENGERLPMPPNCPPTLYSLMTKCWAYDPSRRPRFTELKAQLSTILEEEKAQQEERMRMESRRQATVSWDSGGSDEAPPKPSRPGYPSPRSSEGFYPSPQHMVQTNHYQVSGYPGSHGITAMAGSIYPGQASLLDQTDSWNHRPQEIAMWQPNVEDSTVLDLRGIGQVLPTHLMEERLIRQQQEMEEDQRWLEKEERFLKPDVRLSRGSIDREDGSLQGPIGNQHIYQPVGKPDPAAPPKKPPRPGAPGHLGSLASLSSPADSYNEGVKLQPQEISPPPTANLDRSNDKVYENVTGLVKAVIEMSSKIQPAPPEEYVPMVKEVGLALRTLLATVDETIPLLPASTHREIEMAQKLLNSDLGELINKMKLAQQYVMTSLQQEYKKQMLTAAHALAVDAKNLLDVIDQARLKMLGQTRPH
Sequence of Protein-tyrosine kinase 2-beta (Homo sapiens) (Q14289 whole entry, looked up, the tested form may be a part): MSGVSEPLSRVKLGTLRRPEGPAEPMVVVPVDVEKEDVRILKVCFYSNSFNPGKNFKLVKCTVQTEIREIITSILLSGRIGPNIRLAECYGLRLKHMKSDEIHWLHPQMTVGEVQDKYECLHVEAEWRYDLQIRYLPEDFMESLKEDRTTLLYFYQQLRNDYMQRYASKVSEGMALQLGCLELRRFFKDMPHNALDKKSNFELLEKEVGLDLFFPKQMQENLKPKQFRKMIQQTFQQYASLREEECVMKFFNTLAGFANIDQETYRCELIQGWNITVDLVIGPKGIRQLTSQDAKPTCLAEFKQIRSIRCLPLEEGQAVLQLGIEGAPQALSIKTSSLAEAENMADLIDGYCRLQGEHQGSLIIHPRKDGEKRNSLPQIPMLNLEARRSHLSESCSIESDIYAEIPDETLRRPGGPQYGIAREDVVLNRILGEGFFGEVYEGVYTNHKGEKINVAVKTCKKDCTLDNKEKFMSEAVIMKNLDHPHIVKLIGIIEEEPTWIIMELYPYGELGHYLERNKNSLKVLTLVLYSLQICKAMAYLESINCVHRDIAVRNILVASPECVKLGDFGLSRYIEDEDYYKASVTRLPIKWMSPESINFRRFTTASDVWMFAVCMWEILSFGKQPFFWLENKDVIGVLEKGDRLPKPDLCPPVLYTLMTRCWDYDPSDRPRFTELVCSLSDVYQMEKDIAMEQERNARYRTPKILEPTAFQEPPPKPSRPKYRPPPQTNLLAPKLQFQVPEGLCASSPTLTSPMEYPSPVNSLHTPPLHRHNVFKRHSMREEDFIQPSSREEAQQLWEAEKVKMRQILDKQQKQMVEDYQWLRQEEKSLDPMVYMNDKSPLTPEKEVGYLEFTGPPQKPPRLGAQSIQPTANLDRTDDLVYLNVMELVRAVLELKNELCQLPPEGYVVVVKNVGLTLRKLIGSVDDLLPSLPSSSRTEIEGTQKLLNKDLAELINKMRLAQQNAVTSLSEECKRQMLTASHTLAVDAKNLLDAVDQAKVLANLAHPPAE

For `CCOP(=O)(CCCOc1ccc(Nc2ncc([N+](=O)[O-])c(Nc3ccccc3C(=O)NC)n2)cc1)N1CCOCC1` (centres undefined), the viability at 0.5 µM was 96.7% in test [1], 98% in test [13] and 94.4% in test [18]. Besides, the viability at 8 µM in [2] stood at 30.2%. The same molecule came in with a half-maximal inhibitory concentration (IC50) in test [3] of 570 nM. The Activity in test [4] worked out at 48.41%; in test [7], 38.6%; in test [8], 28%; in test [9] it was 21%; in [11] it was 16.3%; in [14], 40.06%. Besides, the figures for the Activity in test [16] and in test [17] were 16.6% and 75.3%, respectively. Further, the values for the viability at 4 µM in [5] and in test [10] were 40.8% and 47.7%, respectively. For the same molecule, the inhibition in test [6] was 71%; in [12], 92%; in test [15], 22%; in test [19], 26%.

The values are drawn from ChEMBL document CHEMBL4177662, “Phosphamide-containing diphenylpyrimidine analogues (PA-DPPYs) as potent focal adhesion kinase (FAK) inhibitors with enhanced activity against pancreatic cancer cell lines” (Bioorg Med Chem, 2017).
